In ChEMBL document CHEMBL2021854, “2-Aminopyrimidine based 4-aminoquinoline anti-plasmodial agents. Synthesis, biological activity, structure-activity relationship and mode of action studies” (Eur J Med Chem, 2012):

What follows are molecules tested on Vaccinia virus (assay: Antiviral activity against Vaccinia virus infected in HEL cells assessed as inhibition of virus-induced cytopathogenicity after 4 days). Conditions: Orthopoxvirus vaccinia, 96 h.
Type: functional, organism-based
Summary of the method: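 Confluent HEL or HeLa monolayers infected with 100 CCID50 of virus in the presence of varying compound concentrations.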

`CCOC(=O)c1c(C)nc(NCCNc2ccnc3cc(Cl)ccc23)nc1-c1ccccc1` and `CCOC(=O)c1c(C)nc(NCCCNc2ccnc3cc(Cl)ccc23)nc1-c1ccccc1` cannot be ordered by EC50: greater than 4 µM for the first, greater than 100 µM for the second.

`CCOC(=O)c1c(C)nc(NCCCCNc2ccnc3cc(Cl)ccc23)nc1-c1ccccc1` and `CCOC(=O)c1c(C)nc(NCCCCNc2ccnc3cc(Cl)ccc23)nc1C` cannot be ordered by EC50: greater than 100 µM for the first, greater than 100 µM for the second.

`CCOC(=O)c1c(C)nc(NCCCNc2ccnc3cc(Cl)ccc23)nc1C` and `Cc1nc(NCCCNc2ccnc3cc(Cl)ccc23)nc(-c2cccc([N+](=O)[O-])c2)c1C(=O)OC(C)C` cannot be ordered by EC50: greater than 100 µM for the first, greater than 4 µM for the second.

`Cc1nc(NCCNc2ccnc3cc(Cl)ccc23)nc(-c2ccccc2[N+](=O)[O-])c1C(=O)OC(C)C` and `Cc1nc(NCCCCNc2ccnc3cc(Cl)ccc23)nc(-c2ccccc2[N+](=O)[O-])c1C(=O)OC(C)C` cannot be ordered by EC50: greater than 20 µM for the first, greater than 4 µM for the second.

`Nc1nc2c(ncn2COCCO)c(=O)[nH]1` [ACYCLOVIR] and `Nc1nc(O)c2ncn(COC(CO)CO)c2n1` [GANCICLOVIR] cannot be ordered by EC50: greater than 250 µM for the first, greater than 100 µM for the second.
